Source: ChEMBL document CHEMBL3244375, “Hypolipidemic arylthioalkanoic acids” (J Med Chem, 1977)

What was measured:
Rattus norvegicus [1] = assay: Toxicity in Sprague-Dawley rat assessed as increase in liver weight at 0.125 % compound administered in diet for 14 days relative to control; assay type: organism-based; settings: in vivo, po, 336 h
In short: (§1)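 Rats fed compound-containing diet ad libitum for 14 days alongside feed-only controls, eight rats per group in the dose-response study. At sacrifice by decapitation, liver removed and weighed. Change from controls scored semi-quantitatively, each + or − sign representing about a 10% change.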

Rattus norvegicus [2] = assay: Hypolipidemic activity in Sprague-Dawley rat assessed as reduction in serum cholesterol level at 0.125 % compound administered in diet for 14 days relative to control; assay type: functional; set-up: scale not given: the % may be the effect or the level left
In short: (§2)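 Test compound mixed into feed, given ad libitum to rats for 14 days; controls received feed alone. Rats then weighed and killed by decapitation; blood collected and serum cholesterol and triglycerides measured by previously described methods. Data reported as mg% serum with SD per group, % change versus control; significance by Student's t test. Dose-response groups of eight rats.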

Rattus norvegicus [3] = assay: Hypolipidemic activity in Sprague-Dawley rat assessed as reduction in serum triglyceride level at 0.125 % compound administered in diet for 14 days relative to control; assay type: functional; set-up: scale not given: the % may be the effect or the level left; in short: as §2
[4] = Retardation factor of the compound by thin layer chromatography; assay type: physicochemical
Rattus norvegicus [5] = assay: Hypolipidemic activity in Sprague-Dawley rat assessed as reduction in serum cholesterol level at 0.25 % compound administered in diet for 14 days relative to control; assay type: functional; set-up: scale not given: the % may be the effect or the level left; in short: as §2
Rattus norvegicus [6] = assay: Hypolipidemic activity in Sprague-Dawley rat assessed as reduction in serum triglyceride level at 0.25 % compound administered in diet for 14 days relative to control; assay type: functional; set-up: scale not given: the % may be the effect or the level left; in short: as §2
Rattus norvegicus [7] = assay: Toxicity in Sprague-Dawley rat assessed as increase in liver weight at 0.25 % compound administered in diet for 14 days relative to control; assay type: organism-based; settings: in vivo, po, 336 h; in short: as §1
Rattus norvegicus [8] = assay: Toxicity in Sprague-Dawley rat assessed as mortality at 0.125 % compound administered in diet for 14 days relative to control; assay type: organism-based; settings: in vivo, po, 336 h
In short: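 Compound mixed into rat feed and given ad libitum for 14 days; control groups received feed alone. At the end of the period, animals were weighed and killed by decapitation, blood was collected, and the liver was removed and weighed.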

Rattus norvegicus [9] = assay: Hypolipidemic activity in Sprague-Dawley rat assessed as reduction in serum triglyceride level at 0.06 % compound administered in diet for 14 days relative to control; assay type: functional; set-up: scale not given: the % may be the effect or the level left; in short: as §2
[10] = Toxicity in mouse; assay type: organism-based; settings: in vivo
Rattus norvegicus [11] = assay: Hypolipidemic activity in Sprague-Dawley rat assessed as reduction in serum triglyceride level at 0.03 % compound administered in diet for 14 days relative to control; assay type: functional; set-up: scale not given: the % may be the effect or the level left; in short: as §2
[12] = Toxicity in rat; assay type: organism-based; settings: in vivo
Rattus norvegicus [13] = assay: Hypolipidemic activity in Sprague-Dawley rat assessed as reduction in serum cholesterol level at 0.06 % compound administered in diet for 14 days relative to control; assay type: functional; set-up: scale not given: the % may be the effect or the level left; in short: as §2
Rattus norvegicus [14] = assay: Hypolipidemic activity in Sprague-Dawley rat assessed as reduction in serum cholesterol level at 0.03 % compound administered in diet for 14 days relative to control; assay type: functional; set-up: scale not given: the % may be the effect or the level left; in short: as §2

CCCCCCC(C)(Sc1cc(C(C)(C)C)c(O)c(C(C)(C)C)c1)C(=O)O (configuration not stated)
Activity (Rattus norvegicus [1]): 10%
Activity (Rattus norvegicus [2]): 17%
Activity (Rattus norvegicus [3]): -73%

CCCCC(C(=O)OCC)c1cc(C(C)(C)C)c(O)c(C(C)(C)C)c1 (configuration not stated)
Activity (Rattus norvegicus [2]): -2%
Activity (Rattus norvegicus [3]): -10%

CCCC(Sc1cc(C(C)(C)C)c(O)c(C(C)(C)C)c1)C(=O)O (configuration not stated)
Activity (Rattus norvegicus [1]): 30%
Activity (Rattus norvegicus [2]): -3%
Activity (Rattus norvegicus [3]): -72%

CCCCC(Sc1ccc(Br)c(C)c1)C(=O)O (configuration not stated)
deltaRm [4]: 0.51
Activity (Rattus norvegicus [1]): 20%
Activity (Rattus norvegicus [2]): -17%
Activity (Rattus norvegicus [3]): -49%

CC(C)(C)c1cc(SCC(=O)O)cc(C(C)(C)C)c1O
Activity (Rattus norvegicus [5]): -16%

CCCCC(C)(Sc1cc(C(C)(C)C)c(O)c(C(C)(C)C)c1)C(=O)O (configuration not stated)
Activity (Rattus norvegicus [1]): 20%
Activity (Rattus norvegicus [2]): 8%
Activity (Rattus norvegicus [3]): -66%

CCCCC(Sc1ccc(Cl)cc1)C(=O)O (configuration not stated)
deltaRm [4]: 0.25
Activity (Rattus norvegicus [1]): 0%
Activity (Rattus norvegicus [2]): -16%
Activity (Rattus norvegicus [3]): -41%

CCCCC(Sc1cc(C2CCCC2)c(O)c(C2CCCC2)c1)C(=O)O (configuration not stated)
deltaRm [4]: 0.94
Activity (Rattus norvegicus [1]): Non-toxic
Activity (Rattus norvegicus [2]): -11%
Activity (Rattus norvegicus [3]): -16%

CC(Sc1cc(C(C)(C)C)c(O)c(C(C)(C)C)c1)C(=O)O (configuration not stated)
Activity (Rattus norvegicus [6]): -78%
Activity (Rattus norvegicus [5]): -32%
Activity (Rattus norvegicus [7]): 30%

CCCC(C)(Sc1cc(C(C)(C)C)cc(C(C)(C)C)c1)C(=O)O (configuration not stated)
Activity (Rattus norvegicus [1]): 40%
Activity (Rattus norvegicus [2]): -29%
Activity (Rattus norvegicus [3]): -80%

CCCCC(C(=O)O)S(=O)(=O)c1cc(C(C)(C)C)c(O)c(C(C)(C)C)c1 (configuration not stated)
Activity (Rattus norvegicus [6]): -44%
Activity (Rattus norvegicus [5]): -17%
Activity (Rattus norvegicus [1]): 20%
Activity (Rattus norvegicus [2]): -14%
Activity (Rattus norvegicus [3]): -36%

CCOC(=O)C(C)(C)Sc1cc(C(C)(C)C)c(O)c(C(C)(C)C)c1
Activity (Rattus norvegicus [6]): -60%
Activity (Rattus norvegicus [5]): -23%
Activity (Rattus norvegicus [7]): 20%

CCCCC(Oc1cc(C(C)(C)C)c(O)c(C(C)(C)C)c1)C(=O)O (configuration not stated)
Activity (Rattus norvegicus [1]): 20%
Activity (Rattus norvegicus [2]): -7%
Activity (Rattus norvegicus [3]): -38%

CC(Oc1cc(C(C)(C)C)c(O)c(C(C)(C)C)c1)C(=O)O (configuration not stated)
Activity (Rattus norvegicus [8]): Toxic

CCC(Sc1cc(C(C)(C)C)c(O)c(C(C)(C)C)c1)C(=O)O (configuration not stated)
Activity (Rattus norvegicus [6]): -74%
Activity (Rattus norvegicus [5]): -37%
Activity (Rattus norvegicus [7]): 40%

CC(C)(C)c1cc(OCC(=O)O)cc(C(C)(C)C)c1O
Activity (Rattus norvegicus [2]): 13%
Activity (Rattus norvegicus [3]): -50%

CC(C)(Sc1cc(C(C)(C)C)c(O)c(C(C)(C)C)c1)C(=O)O
Activity (Rattus norvegicus [6]): -66%
Activity (Rattus norvegicus [5]): -21%
Activity (Rattus norvegicus [7]): 40%

CCCCCC(C)(Sc1cc(C(C)(C)C)c(O)c(C(C)(C)C)c1)C(=O)O (configuration not stated)
Activity (Rattus norvegicus [1]): 10%
Activity (Rattus norvegicus [2]): -10%
Activity (Rattus norvegicus [3]): -60%

CCCC(C)(Sc1cc(C(C)(C)C)c(O)c(C(C)(C)C)c1)C(=O)O (configuration not stated)
Activity (Rattus norvegicus [1]): 30%
Activity (Rattus norvegicus [2]): 12%
Activity (Rattus norvegicus [3]): -55%

CCCCC(Sc1cc(C(C)(C)C)cc(C(C)(C)C)c1)C(=O)O (configuration not stated)
Activity (Rattus norvegicus [6]): -41%
deltaRm [4]: 1.18
Activity (Rattus norvegicus [5]): -20%
Activity (Rattus norvegicus [1]): 20%
Activity (Rattus norvegicus [2]): -23%
Activity (Rattus norvegicus [3]): -58%

CCCCC(Oc1cc(C(C)(C)C)c(O)c(C(C)(C)C)c1)C(=O)OCC (configuration not stated)
Activity (Rattus norvegicus [1]): 10%
Activity (Rattus norvegicus [2]): -13%
Activity (Rattus norvegicus [3]): -28%

CCCCC(Sc1cc(C2CCCCC2)c(O)c(C2CCCCC2)c1)C(=O)O (configuration not stated)
deltaRm [4]: 1.1
Activity (Rattus norvegicus [1]): Non-toxic
Activity (Rattus norvegicus [2]): -3%
Activity (Rattus norvegicus [3]): 5%

CCC(Oc1cc(C(C)(C)C)c(O)c(C(C)(C)C)c1)C(=O)O (configuration not stated)
Activity (Rattus norvegicus [2]): 6%
Activity (Rattus norvegicus [3]): 38%

CCCCC(C(=O)O)c1cc(C(C)(C)C)c(O)c(C(C)(C)C)c1 (configuration not stated)
Activity (Rattus norvegicus [2]): -20%
Activity (Rattus norvegicus [3]): -24%

CCCCCC(Sc1cc(C(C)(C)C)c(O)c(C(C)(C)C)c1)C(=O)O (configuration not stated)
Activity (Rattus norvegicus [6]): -53%
Activity (Rattus norvegicus [5]): -24%
Activity (Rattus norvegicus [7]): 10%

CCCCC(Sc1ccc(C)cc1)C(=O)O (configuration not stated)
deltaRm [4]: 0.23
Activity (Rattus norvegicus [1]): 0%
Activity (Rattus norvegicus [2]): -11%
Activity (Rattus norvegicus [3]): -23%

CCCCCCC(C)(Sc1cc(C(C)(C)C)cc(C(C)(C)C)c1)C(=O)O (configuration not stated)
Activity (Rattus norvegicus [1]): 30%
Activity (Rattus norvegicus [2]): -38%
Activity (Rattus norvegicus [3]): -68%

CCOC(=O)C(C)(C)Oc1ccc(Cl)cc1 [CLOFIBRATE]
Activity (Rattus norvegicus [6]): -50%
Activity (Rattus norvegicus [5]): -28%
Activity (Rattus norvegicus [7]): 20%

CCCCC(Sc1ccccc1)C(=O)O (configuration not stated)
deltaRm [4]: 0
Activity (Rattus norvegicus [1]): 0%
Activity (Rattus norvegicus [2]): -16%
Activity (Rattus norvegicus [3]): -37%

CCCCC(Sc1cc(C(C)(C)C)c(O)c(C(C)(C)C)c1)C(=O)O (racemic)
Activity (Rattus norvegicus [9]): -61%
Activity (Rattus norvegicus [6]): -69%
LD50 [10]: 5000 mg/kg
deltaRm [4]: 0.96
Activity (Rattus norvegicus [11]): -35%
Activity (Rattus norvegicus [5]): -30%
Activity (Rattus norvegicus [1]): 10%
LD50 [12]: 7200 mg/kg
Activity (Rattus norvegicus [13]): -28%
Activity (Rattus norvegicus [2]): -32%
Activity (Rattus norvegicus [3]): -66%
Activity (Rattus norvegicus [7]): 20%
Activity (Rattus norvegicus [14]): -21%

CC(C)(Sc1cc(C(C)(C)C)cc(C(C)(C)C)c1)C(=O)O
Activity (Rattus norvegicus [1]): 30%
Activity (Rattus norvegicus [2]): -31%
Activity (Rattus norvegicus [3]): -63%

CCC(C)(Sc1cc(C(C)(C)C)c(O)c(C(C)(C)C)c1)C(=O)O (configuration not stated)
Activity (Rattus norvegicus [6]): -80%
Activity (Rattus norvegicus [5]): -32%
Activity (Rattus norvegicus [7]): 40%

CCCCCC(C)(Sc1cc(C(C)(C)C)cc(C(C)(C)C)c1)C(=O)O (configuration not stated)
Activity (Rattus norvegicus [1]): 20%
Activity (Rattus norvegicus [2]): -27%
Activity (Rattus norvegicus [3]): -73%

CCCCC(Sc1ccc(OC)cc1)C(=O)O (configuration not stated)
deltaRm [4]: 0.08
Activity (Rattus norvegicus [1]): 0%
Activity (Rattus norvegicus [2]): -12%
Activity (Rattus norvegicus [3]): -45%

CCOC(=O)C(CC)Sc1cc(C(C)(C)C)c(O)c(C(C)(C)C)c1 (configuration not stated)
Activity (Rattus norvegicus [6]): -55%
Activity (Rattus norvegicus [5]): -5%
Activity (Rattus norvegicus [2]): 13%
Activity (Rattus norvegicus [3]): -43%
Activity (Rattus norvegicus [7]): 10%

CC(C)(Sc1cc(C(C)(C)C)c(O)c(C(C)(C)C)c1)Sc1cc(C(C)(C)C)c(O)c(C(C)(C)C)c1 [PROBUCOL]
Activity (Rattus norvegicus [6]): -33%
Activity (Rattus norvegicus [5]): 38%
Activity (Rattus norvegicus [7]): 0%

CCCC(Sc1cc(C(C)(C)C)c(O)c(C(C)(C)C)c1)C(=O)OCC (configuration not stated)
Activity (Rattus norvegicus [6]): -54%
Activity (Rattus norvegicus [5]): 0%
Activity (Rattus norvegicus [7]): 0%
